Results taken from article PMC7004521 (Cancer Science, 2019).

Experiment: Adverse events suspected to be study drug related, phase 1 study
Type: in vivo, human
Method in brief: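 Adult patients with advanced solid tumours and confirmed MET dysregulation took oral capsules twice daily from 100 up to 600 mg in escalation, or 400 mg bid tablets, in 28-day cycles. Expansion was 600 mg bid capsules, with a switch to 400 mg bid tablets allowed. Patients were included if they had ≥1 dose and ≥1 valid post-baseline safety assessment. Events were graded by CTCAE v4.0.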

[1] = drug-related, all escalation N=38
[2] = drug-related, all expansions RP2D N=38
[3] = drug-related, escalation 400 mg bid tablet n=5

CNC(=O)c1ccc(-c2cnc3ncc(Cc4ccc5ncccc5c4)n3n2)cc1F [capmatinib]
7 (18) n (%): Diarrhea, all grades [2] | Vomiting, all grades [2]
well tolerated: tolerability (across all explored doses)
9 (24) n (%): Fatigue, all grades [2]
5 (13) n (%): AST increased, all grades [1] | Diarrhea, all grades [1]
1 (20) n (%): ALT increased, all grades [3] | AST increased, all grades [3] | Asthenia, all grades [3] | Constipation, all grades [3]
11 (29) n (%): Decreased appetite, all grades [1] | Vomiting, all grades [1] | Nausea, all grades [2]
6 (16) n (%): Asthenia, all grades [1] | Hypoalbuminemia, all grades [1]
8 (21) n (%): Peripheral edema, all grades [1]
3 (8) n (%): ALT increased, all grades [1] | Constipation, all grades [1] | Fatigue, grade 3/4 [1] | Lipase increased, all grades [2]
10 (26) n (%): Fatigue, all grades [1] | Peripheral edema, all grades [2]
2 (5) n (%): ALT increased, grade 3/4 [1] | Amylase increased, all grades [1] | Blood creatinine increased, all grades [1] | Headache, all grades [1] | Hypophagia, all grades [1] | Hypophagia, grade 3/4 [1] | Myalgia, all grades [1] | Odynophagia, all grades [1] | Pyrexia, all grades [1] | Stomatitis, all grades [1] | Total protein decreased, all grades [1] | Upper abdominal pain, all grades [1] | ALT increased, all grades [2] | ALT increased, grade 3/4 [2] | Asthenia, all grades [2] | Blood creatinine increased, all grades [2] | Dizziness, all grades [2] | Dyspepsia, all grades [2] | Lipase increased, grade 3/4 [2] | Localized edema, all grades [2] | Maculo‐papular rash, all grades [2] | Myalgia, all grades [2] | Thrombocytopenia, all grades [2]
0 n (%): Asthenia, grade 3/4 [1] | Blood creatinine increased, grade 3/4 [1] | Constipation, grade 3/4 [1] | Diarrhea, grade 3/4 [1] | Dizziness, grade 3/4 [1] | Dyspepsia, grade 3/4 [1] | Headache, grade 3/4 [1] | Maculo‐papular rash, grade 3/4 [1] | Myalgia, grade 3/4 [1] | Nausea, grade 3/4 [1] | Odynophagia, grade 3/4 [1] | Pyrexia, grade 3/4 [1] | Stomatitis, grade 3/4 [1] | Thrombocytopenia, grade 3/4 [1] | Total protein decreased, grade 3/4 [1] | Upper abdominal pain, grade 3/4 [1] | Vomiting, grade 3/4 [1] | Amylase increased, all grades [2] | Amylase increased, grade 3/4 [2] | Asthenia, grade 3/4 [2] | Blood bilirubin increased, all grades [2] | Blood bilirubin increased, grade 3/4 [2] | Constipation, grade 3/4 [2] | Decreased appetite, grade 3/4 [2] | Diarrhea, grade 3/4 [2] | Dizziness, grade 3/4 [2] | Dyspepsia, grade 3/4 [2] | Headache, grade 3/4 [2] | Hypoalbuminemia, grade 3/4 [2] | Localized edema, grade 3/4 [2] | Maculo‐papular rash, grade 3/4 [2] | Myalgia, grade 3/4 [2] | Odynophagia, all grades [2] | Odynophagia, grade 3/4 [2] | Peripheral edema, grade 3/4 [2] | Pyrexia, all grades [2] | Pyrexia, grade 3/4 [2] | Stomatitis, grade 3/4 [2] | Total protein decreased, all grades [2] | Total protein decreased, grade 3/4 [2] | Upper abdominal pain, all grades [2] | Upper abdominal pain, grade 3/4 [2] | ALT increased, grade 3/4 [3] | Amylase increased, all grades [3] | Amylase increased, grade 3/4 [3] | Asthenia, grade 3/4 [3] | Blood bilirubin increased, all grades [3] | Blood bilirubin increased, grade 3/4 [3] | Blood creatinine increased, all grades [3] | Blood creatinine increased, grade 3/4 [3] | Constipation, grade 3/4 [3]
4 (11) n (%): Blood bilirubin increased, all grades [1] | AST increased, all grades [2] | Decreased appetite, all grades [2]
1 (3) n (%): AST increased, grade 3/4 [1] | Amylase increased, grade 3/4 [1] | Blood bilirubin increased, grade 3/4 [1] | Dizziness, all grades [1] | Dyspepsia, all grades [1] | Hypoalbuminemia, grade 3/4 [1] | Lipase increased, all grades [1] | Lipase increased, grade 3/4 [1] | Maculo‐papular rash, all grades [1] | Peripheral edema, grade 3/4 [1] | Thrombocytopenia, all grades [1] | Blood creatinine increased, grade 3/4 [2] | Constipation, all grades [2] | Fatigue, grade 3/4 [2] | Headache, all grades [2] | Hypoalbuminemia, all grades [2] | Nausea, grade 3/4 [2] | Stomatitis, all grades [2] | Thrombocytopenia, grade 3/4 [2] | Vomiting, grade 3/4 [2]
12 (32) n (%): Nausea, all grades [1]
